Test results: ChEMBL document CHEMBL2331168, “Anticonvulsant evaluation of aminoalkanol derivatives of 2- and 4-methylxanthone” (Bioorg Med Chem, 2013)
The source made the active and inactive calls.

How the values were obtained:
[1] = tested on: Rattus norvegicus; assay: Anticonvulsant activity in Sprague-Dawley rat assessed as protection against maximal electroshock-induced seizures at 30 mg/kg, po after 2 hrs; format: functional, organism-based; parameters: dose 30 mg/kg
Method in brief: (§1)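 Male Sprague-Dawley rats dosed orally at 30 mg/kg and tested at 0.25, 0.5, 1, 2 and 4 h. Seizures were induced by 60 Hz alternating current at 150 mA for 0.2 s through corneal electrodes, after a drop of 0.9% NaCl in each eye. Protection meant abolition of hindlimb tonic extension. Reported as protected/tested, usually 4 rats per time point.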

[2] = tested on: Rattus norvegicus; assay: Anticonvulsant activity in Sprague-Dawley rat assessed as protection against maximal electroshock-induced seizures at 30 mg/kg, po after 0.5 hrs; format: functional, organism-based; parameters: dose 30 mg/kg; method in brief: as §1
[3] = tested on: Rattus norvegicus; assay: Anticonvulsant activity in Sprague-Dawley rat assessed as protection against maximal electroshock-induced seizures at 30 mg/kg, po after 0.25 hrs; format: functional, organism-based; parameters: dose 30 mg/kg; method in brief: as §1
[4] = tested on: Mus musculus; assay: Neurotoxicity in albino mouse assessed as minimal motor impairment at 300 mg/kg, ip after 4 hrs by rotorod test; format: toxicity, organism-based; parameters: dose 300 mg/kg, route intraperitoneal; details: in vivo
Method in brief: (§2)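 Male albino mice (Carworth Farms No. 1) were dosed ip with suspensions in 0.5% methylcellulose and put on a 1 in. knurled rod rotating at 6 rpm at set times after dosing. Neurotoxicity meant failure to stay on the rod for at least 1 min in each of three trials. Scored as impaired/tested.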

[5] = tested on: Mus musculus; assay: Neurotoxicity in albino mouse assessed as minimal motor impairment at 100 mg/kg, ip after 4 hrs by rotorod test; format: toxicity, organism-based; parameters: dose 100 mg/kg, route intraperitoneal; details: in vivo; method in brief: as §2
[6] = tested on: Mus musculus; assay: Neurotoxicity in albino mouse assessed as minimal motor impairment at 30 mg/kg, ip after 4 hrs by rotorod test; format: toxicity, organism-based; parameters: dose 30 mg/kg, route intraperitoneal; details: in vivo; method in brief: as §2
[7] = tested on: Mus musculus; assay: Neurotoxicity in albino mouse assessed as minimal motor impairment at 300 mg/kg, ip after 0.5 hrs by rotorod test; format: toxicity, organism-based; parameters: dose 300 mg/kg, route intraperitoneal; details: in vivo; method in brief: as §2
[8] = tested on: Mus musculus; assay: Neurotoxicity in albino mouse assessed as minimal motor impairment at 100 mg/kg, ip after 0.5 hrs by rotorod test; format: toxicity, organism-based; parameters: dose 100 mg/kg, route intraperitoneal; details: in vivo; method in brief: as §2
[9] = tested on: Mus musculus; assay: Anticonvulsant activity in albino mouse assessed as protection against subcutaneous pentetrazole-induced seizures at 300 mg/kg, ip after 4 hrs; format: functional, organism-based; parameters: dose 300 mg/kg
Method in brief: (§3)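 Male albino mice (Carworth Farms No. 1) received compound ip in 0.5% methylcellulose, then pentetrazole 85 mg/kg sc in 0.9% NaCl at 0.5 or 4 h. Mice were watched for at least 30 min. Protection meant no threshold seizure, defined as a single clonic spasm lasting at least 5 s. Scored as protected/tested.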

[10] = tested on: Mus musculus; assay: Anticonvulsant activity in albino mouse assessed as protection against subcutaneous pentetrazole-induced seizures at 100 mg/kg, ip after 4 hrs; format: functional, organism-based; parameters: dose 100 mg/kg; method in brief: as §3
[11] = tested on: Mus musculus; assay: Anticonvulsant activity in albino mouse assessed as protection against subcutaneous pentetrazole-induced seizures at 300 mg/kg, ip after 0.5 hrs; format: functional, organism-based; parameters: dose 300 mg/kg; method in brief: as §3
[12] = tested on: Mus musculus; assay: Anticonvulsant activity in albino mouse assessed as protection against subcutaneous pentetrazole-induced seizures at 30 mg/kg, ip after 4 hrs; format: functional, organism-based; parameters: dose 30 mg/kg; method in brief: as §3
[13] = tested on: Mus musculus; assay: Anticonvulsant activity in albino mouse assessed as protection against subcutaneous pentetrazole-induced seizures at 100 mg/kg, ip after 0.5 hrs; format: functional, organism-based; parameters: dose 100 mg/kg; method in brief: as §3
[14] = tested on: Mus musculus; assay: Anticonvulsant activity in albino mouse assessed as protection against subcutaneous pentetrazole-induced seizures at 30 mg/kg, ip after 0.5 hrs; format: functional, organism-based; parameters: dose 30 mg/kg; method in brief: as §3
[15] = tested on: Mus musculus; assay: Anticonvulsant activity in albino mouse assessed as protection against maximal electroshock-induced seizures at 300 mg/kg, ip after 4 hrs; format: functional, organism-based; parameters: dose 300 mg/kg
Method in brief: (§4)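 Male albino mice (Carworth Farms No. 1) were given the compound ip as a suspension in 0.5% methylcellulose at 3–300 mg/kg. MES testing was at 0.5 and 4 h, sometimes also at 0.25 and 1 h. Current was 60 Hz, 50 mA, 0.2 s via corneal electrodes, with saline eye drops. Protection meant no hindlimb tonic extension, scored as protected/tested.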

[16] = tested on: Mus musculus; assay: Anticonvulsant activity in albino mouse assessed as protection against maximal electroshock-induced seizures at 30 mg/kg, ip after 4 hrs; format: functional, organism-based; parameters: dose 30 mg/kg; method in brief: as §4
[17] = tested on: Mus musculus; assay: Anticonvulsant activity in albino mouse assessed as protection against maximal electroshock-induced seizures at 300 mg/kg, ip after 0.5 hrs; format: functional, organism-based; parameters: dose 300 mg/kg; method in brief: as §4
[18] = tested on: Mus musculus; assay: Anticonvulsant activity in albino mouse assessed as protection against maximal electroshock-induced seizures at 100 mg/kg, ip after 0.5 hrs; format: functional, organism-based; parameters: dose 100 mg/kg; method in brief: as §4
[19] = tested on: Mus musculus; assay: Anticonvulsant activity in albino mouse assessed as protection against maximal electroshock-induced seizures at 30 mg/kg, ip after 0.5 hrs; format: functional, organism-based; parameters: dose 30 mg/kg; method in brief: as §4
[20] = tested on: Mus musculus; assay: Neurotoxicity in albino mouse assessed as minimal motor impairment at 30 mg/kg, ip after 0.5 hrs by rotorod test; format: toxicity, organism-based; parameters: dose 30 mg/kg, route intraperitoneal; details: in vivo; method in brief: as §2
[21] = tested on: Rattus norvegicus; assay: Neurotoxicity in Sprague-Dawley rat assessed as minimal motor impairment at 30 mg/kg, po after 1 hr by rotorod test; details: in vivo
[22] = tested on: Rattus norvegicus; assay: Neurotoxicity in Sprague-Dawley rat assessed as minimal motor impairment at 30 mg/kg, po after 4 hrs by rotorod test; details: in vivo
[23] = tested on: Rattus norvegicus; assay: Neurotoxicity in Sprague-Dawley rat assessed as minimal motor impairment at 30 mg/kg, po after 2 hrs by rotorod test; details: in vivo
[24] = tested on: Rattus norvegicus; assay: Neurotoxicity in Sprague-Dawley rat assessed as minimal motor impairment at 30 mg/kg, po after 0.5 hrs by rotorod test; details: in vivo
[25] = tested on: Rattus norvegicus; assay: Neurotoxicity in Sprague-Dawley rat assessed as minimal motor impairment at 30 mg/kg, po after 0.25 hrs by rotorod test; details: in vivo
[26] = tested on: Rattus norvegicus; assay: Anticonvulsant activity in Sprague-Dawley rat assessed as protection against maximal electroshock-induced seizures at 30 mg/kg, po after 4 hrs; format: functional, organism-based; parameters: dose 30 mg/kg; method in brief: as §1
[27] = tested on: Mus musculus; assay: Anticonvulsant activity in albino mouse assessed as protection against maximal electroshock-induced seizures at 100 mg/kg, ip after 4 hrs; format: functional, organism-based; parameters: dose 100 mg/kg; method in brief: as §4
[28] = tested on: Rattus norvegicus; assay: Anticonvulsant activity in Sprague-Dawley rat assessed as protection against maximal electroshock-induced seizures at 30 mg/kg, po after 1 hr; format: functional, organism-based; parameters: dose 30 mg/kg; method in brief: as §1

| Structure (SMILES) | Activity [3] | Activity [5] | Activity [6] | Activity [7] | Activity [10] | Activity [11] | Activity [12] | Activity [13] | Activity [14] | Activity [15] | Activity [16] | Activity [17] | Activity [19] | Activity [20] | Activity [21] | Activity [22] | Activity [23] | Activity [24] | Activity [25] | Activity [27] | further results |
| --- | --- | --- | --- | --- | --- | --- | --- | --- | --- | --- | --- | --- | --- | --- | --- | --- | --- | --- | --- | --- | --- |
| CC(CO)NCc1ccc2oc3ccc(Cl)cc3c(=O)c2c1 (racemic) | inactive | Non-toxic | Non-toxic | Non-toxic | inactive | inactive | inactive | inactive | inactive | Active | inactive | inactive | inactive | Non-toxic | Non-toxic | Non-toxic | Non-toxic | Non-toxic | Non-toxic | – | Activity [1]: inactive; Activity [2]: inactive; Activity [4]: Non-toxic; Activity [8]: Non-toxic; Activity [9]: inactive; Activity [18]: inactive |
| COc1ccc2c(=O)c3cccc(CN[C@@H](C)CO)c3oc2c1 | inactive | Non-toxic | Non-toxic | – | inactive | inactive | inactive | inactive | inactive | Active | inactive | inactive | inactive | Non-toxic | Non-toxic | Non-toxic | Non-toxic | Non-toxic | Non-toxic | inactive | Activity [26]: inactive; Activity [1]: inactive; Activity [2]: inactive; Activity [4]: Non-toxic; Activity [9]: inactive |
| CC[C@@H](CO)NCc1cccc2c(=O)c3ccc(OC)cc3oc12 | inactive | – | Non-toxic | Toxic | inactive | inactive | inactive | inactive | inactive | Active | inactive | Active | inactive | – | Non-toxic | Non-toxic | Non-toxic | Non-toxic | Non-toxic | – | Activity [26]: inactive; Activity [9]: inactive |
| COc1ccc2c(=O)c3cccc(CNC(C)(C)CO)c3oc2c1 | inactive | Non-toxic | Non-toxic | Toxic | inactive | – | inactive | inactive | inactive | – | inactive | – | inactive | Non-toxic | Non-toxic | Non-toxic | Non-toxic | Non-toxic | Non-toxic | inactive | Activity [1]: inactive; Activity [8]: Toxic; Activity [18]: Active |
| C[C@H](CO)NCc1ccc2oc3ccc(Cl)cc3c(=O)c2c1 | – | Non-toxic | Non-toxic | – | inactive | inactive | inactive | inactive | inactive | Active | inactive | Active | inactive | Non-toxic | Non-toxic | Non-toxic | Non-toxic | Non-toxic | Non-toxic | inactive | Activity [1]: inactive; Activity [2]: inactive; Activity [4]: Non-toxic; Activity [8]: Non-toxic; Activity [9]: inactive |
| COc1ccc2c(=O)c3cccc(CNCC(C)O)c3oc2c1 (racemic) | – | – | Non-toxic | Toxic | inactive | – | inactive | inactive | inactive | – | inactive | – | inactive | Non-toxic | – | – | – | – | – | – | Activity [8]: Toxic; Activity [18]: Active |
| COc1ccc2c(=O)c3cccc(CNC(C)CO)c3oc2c1.Cl (racemic) | inactive | Toxic | Non-toxic | Toxic | – | – | inactive | inactive | inactive | – | inactive | – | inactive | Non-toxic | Non-toxic | Non-toxic | Non-toxic | Non-toxic | Non-toxic | inactive | Activity [1]: inactive; Activity [28]: inactive |
| CC[C@H](CO)NCc1cccc2c(=O)c3ccc(OC)cc3oc12 | – | Non-toxic | Non-toxic | Toxic | inactive | inactive | inactive | inactive | inactive | Active | inactive | Active | inactive | Non-toxic | Non-toxic | Non-toxic | Non-toxic | Non-toxic | Non-toxic | inactive | Activity [2]: inactive; Activity [4]: Non-toxic; Activity [8]: Non-toxic; Activity [9]: inactive |
| COc1ccc2c(=O)c3cccc(CN[C@H](C)CO)c3oc2c1 | inactive | Non-toxic | Non-toxic | Toxic | inactive | inactive | inactive | inactive | inactive | Active | inactive | Active | inactive | Non-toxic | – | – | Non-toxic | – | Non-toxic | inactive | Activity [26]: inactive; Activity [28]: inactive; Activity [4]: Toxic; Activity [18]: inactive |
